Tests used:
Cynomolgus monkey [1] = assay: Uptake in anesthetized cynomolgus monkey medulla after 65.0 mins; type: ADME, organism-based, Medulla of organ; conditions: in vivo
Procedure, shortened: (§1)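 Baseline microPET scan (P4 scanner) of anesthetized cynomolgus monkeys after injection of the carbon-11 labelled nortropane tracer. Two baseline studies were run per tracer. Radioactivity was followed over time in regional brain time-activity curves.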

Cynomolgus monkey [2] = assay: Uptake in anesthetized cynomolgus monkey cerebellum after 35.0 mins; type: ADME, organism-based, Macaca mulatta; conditions: rhesus monkey, in vivo
Procedure, shortened: (§2)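 Baseline microPET (Concorde P4) regional brain time-activity curves in anesthetized cynomolgus monkey following injection of the [11C]-labelled tracer, with radioactivity followed over the scan.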

Cynomolgus monkey [3] = assay: Uptake in anesthetized cynomolgus monkey medulla after 75.0 mins; type: ADME, organism-based, Medulla of organ; conditions: in vivo, 1.25 h; procedure, shortened: as §1
Cynomolgus monkey [4] = assay: Uptake in anesthetized cynomolgus monkey putamen after 75.0 mins; type: ADME, organism-based; conditions: in vivo, 1.25 h
Procedure, shortened: (§3)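 Baseline microPET (Concorde P4) scan in anesthetized cynomolgus monkeys after injection of the carbon-11 labeled tracer, with no chase drug. Regional brain time-activity curves were followed over the scan. Tracer radiochemical purity and specific activity were determined by analytical HPLC at the time of injection.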

Cynomolgus monkey [5] = assay: Uptake in anesthetized cynomolgus monkey midbrain after 105.0 mins; type: ADME, organism-based; conditions: in vivo, 1.75 h; procedure, shortened: as §1
Cynomolgus monkey [6] = assay: Uptake in anesthetized cynomolgus monkey occipital after 15.5 mins; type: ADME, organism-based, Macaca mulatta, Occipital cortex; conditions: rhesus monkey, in vivo; procedure, shortened: as §1
Cynomolgus monkey [7] = assay: Uptake in anesthetized cynomolgus monkey medulla after 15.5 mins; type: ADME, organism-based, Medulla of organ; conditions: in vivo; procedure, shortened: as §1
Cynomolgus monkey [8] = assay: Uptake in anesthetized cynomolgus monkey pons after 27.5 mins; type: ADME, organism-based; conditions: in vivo; procedure, shortened: as §3
Cynomolgus monkey [9] = assay: Uptake in anesthetized cynomolgus monkey caudate after 115.0 mins; type: ADME, organism-based, Caudate nucleus; conditions: in vivo; procedure, shortened: as §2
Cynomolgus monkey [10] = assay: Uptake in anesthetized cynomolgus monkey frontal after 4.5 mins; type: ADME, organism-based, Frontal cortex; conditions: in vivo, 0.075 h; procedure, shortened: as §1
Cynomolgus monkey [11] = assay: Uptake in anesthetized cynomolgus monkey putamen after 3.5 mins; type: ADME, organism-based; conditions: in vivo; procedure, shortened: as §3
Cynomolgus monkey [12] = assay: Uptake in anesthetized cynomolgus monkey caudate after 75.0 mins; type: ADME, organism-based, Caudate nucleus; conditions: in vivo, 1.25 h; procedure, shortened: as §2
Cynomolgus monkey [13] = assay: Uptake in anesthetized cynomolgus monkey putamen after 115.0 mins; type: ADME, organism-based; conditions: in vivo; procedure, shortened: as §3
Cynomolgus monkey [14] = assay: Uptake in anesthetized cynomolgus monkey frontal after 9.5 mins; type: ADME, organism-based, Frontal cortex; conditions: in vivo; procedure, shortened: as §1
Cynomolgus monkey [15] = assay: Ratio of uptake in caudate to cerebellum of anesthetized cynomolgus monkey after 105 mins; type: ADME, organism-based; conditions: in vivo, 1.75 h
Procedure, shortened: (§4)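 Baseline microPET (Concorde P4) in anesthetized cynomolgus monkey after injection of the [11C]-labelled tracer. Regional time-activity curves were taken, and each region's uptake was divided by cerebellum uptake (low-SERT reference) at 65, 85 and 105 min postinjection.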

Cynomolgus monkey [16] = assay: Uptake in anesthetized cynomolgus monkey occipital after 12.5 mins; type: ADME, organism-based, Macaca mulatta, Occipital cortex; conditions: rhesus monkey, in vivo; procedure, shortened: as §1
Cynomolgus monkey [17] = assay: Uptake in anesthetized cynomolgus monkey cerebellum after 45.0 mins; type: ADME, organism-based; conditions: in vivo, 0.75 h; procedure, shortened: as §2
Cynomolgus monkey [18] = assay: Ratio of uptake in caudate to cerebellum of anesthetized cynomolgus monkey after 85 mins; type: ADME, organism-based; conditions: in vivo; procedure, shortened: as §4
Cynomolgus monkey [19] = assay: Uptake in anesthetized cynomolgus monkey cerebellum after 2.5 mins; type: ADME, organism-based, Macaca mulatta; conditions: rhesus monkey, in vivo; procedure, shortened: as §2
Cynomolgus monkey [20] = assay: Ratio of uptake in pons to cerebellum of anesthetized cynomolgus monkey after 105 mins; type: ADME, organism-based; conditions: in vivo, 1.75 h; procedure, shortened: as §4
Cynomolgus monkey [21] = assay: Ratio of uptake in occipital to cerebellum of anesthetized cynomolgus monkey after 105 mins; type: ADME, organism-based; conditions: in vivo, 1.75 h; procedure, shortened: as §4
Cynomolgus monkey [22] = assay: Uptake in anesthetized cynomolgus monkey occipital after 65.0 mins; type: ADME, organism-based, Macaca mulatta, Occipital cortex; conditions: rhesus monkey, in vivo; procedure, shortened: as §1
Cynomolgus monkey [23] = assay: Uptake in anesthetized cynomolgus monkey occipital after 2.5 mins; type: ADME, organism-based, Macaca mulatta, Occipital cortex; conditions: rhesus monkey, in vivo; procedure, shortened: as §1
Cynomolgus monkey [24] = assay: Uptake in anesthetized cynomolgus monkey thalamus after 105.0 mins; type: ADME, organism-based; conditions: in vivo, 1.75 h; procedure, shortened: as §3
Cynomolgus monkey [25] = assay: Ratio of uptake in putamen to cerebellum of anesthetized cynomolgus monkey after 85 mins; type: ADME, organism-based; conditions: in vivo; procedure, shortened: as §4
Cynomolgus monkey [26] = assay: Uptake in anesthetized cynomolgus monkey thalamus after 65.0 mins; type: ADME, organism-based; conditions: in vivo; procedure, shortened: as §3
Cynomolgus monkey [27] = assay: Uptake in anesthetized cynomolgus monkey frontal after 0.5 mins; type: ADME, organism-based, Frontal cortex; conditions: in vivo; procedure, shortened: as §2
Cynomolgus monkey [28] = assay: Uptake in anesthetized cynomolgus monkey thalamus after 18.5 mins; type: ADME, organism-based; conditions: in vivo; procedure, shortened: as §3
Cynomolgus monkey [29] = assay: Ratio of uptake in occipital to cerebellum of anesthetized cynomolgus monkey after 85 mins; type: ADME, organism-based; conditions: in vivo; procedure, shortened: as §4
Cynomolgus monkey [30] = assay: Ratio of uptake in pons to cerebellum of anesthetized cynomolgus monkey after 65 mins; type: ADME, organism-based; conditions: in vivo; procedure, shortened: as §4
Cynomolgus monkey [31] = assay: Uptake in anesthetized cynomolgus monkey frontal after 45.0 mins; type: ADME, organism-based, Frontal cortex; conditions: in vivo, 0.75 h; procedure, shortened: as §1
Cynomolgus monkey [32] = assay: Uptake in anesthetized cynomolgus monkey thalamus after 9.5 mins; type: ADME, organism-based; conditions: in vivo; procedure, shortened: as §3
Cynomolgus monkey [33] = assay: Uptake in anesthetized cynomolgus monkey frontal after 75.0 mins; type: ADME, organism-based, Frontal cortex; conditions: in vivo, 1.25 h; procedure, shortened: as §1
Cynomolgus monkey [34] = assay: Uptake in anesthetized cynomolgus monkey medulla after 27.5 mins; type: ADME, organism-based, Medulla of organ; conditions: in vivo; procedure, shortened: as §1

Q: Which results are given for `[11CH3]OC(=O)[C@@H]1C2CCC(C[C@@H]1c1cccc(/C=C/I)c1)N2` (some centres undefined)?
A: Drug uptake (Cynomolgus monkey [1]): 6.94; Drug uptake (Cynomolgus monkey [2]): 5.42; Drug uptake (Cynomolgus monkey [3]): 6.9; Drug uptake (Cynomolgus monkey [4]): 6.92; Drug uptake (Cynomolgus monkey [5]): 7.34; Drug uptake (Cynomolgus monkey [6]): 4.69; Drug uptake (Cynomolgus monkey [7]): 6.72; Drug uptake (Cynomolgus monkey [8]): 5.94; Drug uptake (Cynomolgus monkey [9]): 4.84; Drug uptake (Cynomolgus monkey [10]): 1.91; Drug uptake (Cynomolgus monkey [11]): 2.12; Drug uptake (Cynomolgus monkey [12]): 5.71; Drug uptake (Cynomolgus monkey [13]): 6.28; Drug uptake (Cynomolgus monkey [14]): 3.33; Ratio (Cynomolgus monkey [15]): 1.7; Drug uptake (Cynomolgus monkey [16]): 4.52; Drug uptake (Cynomolgus monkey [17]): 5.11; Ratio (Cynomolgus monkey [18]): 1.5; Drug uptake (Cynomolgus monkey [19]): 1.2; Ratio (Cynomolgus monkey [20]): 1.8; Ratio (Cynomolgus monkey [21]): 1.1; Drug uptake (Cynomolgus monkey [22]): 4.4; Drug uptake (Cynomolgus monkey [23]): 0.85; Drug uptake (Cynomolgus monkey [24]): 6.3; Ratio (Cynomolgus monkey [25]): 1.8; Drug uptake (Cynomolgus monkey [26]): 6.9; Drug uptake (Cynomolgus monkey [27]): 0.01; Drug uptake (Cynomolgus monkey [28]): 6.41; Ratio (Cynomolgus monkey [29]): 1; Ratio (Cynomolgus monkey [30]): 1.4; Drug uptake (Cynomolgus monkey [31]): 4.13; Drug uptake (Cynomolgus monkey [32]): 5.29; Drug uptake (Cynomolgus monkey [33]): 3.73; Drug uptake (Cynomolgus monkey [34]): 7.04

— ChEMBL document CHEMBL1137333, “Synthesis, radiosynthesis, and biological evaluation of carbon-11 labeled 2beta-carbomethoxy-3beta-(3'-((Z)-2-haloethenyl)phenyl)nortropanes: candidate radioligands for in vivo imaging of the serotonin transporter with positron emission tomography” (J Med Chem, 2006)
